A short description of data set [1]: AUC in Sprague-Dawley CD-1 rat plasma at 5 mg/kg, po administered through gavage measured up to 24 hrs by LC/MS analysis. It is filed as ADME, organism-based. Also noted: dose 5 mg/kg, time < 24 hr, route oral. The method in brief: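 Jugular-catheterized male Sprague Dawley CD-1 rats (220-250g). Oral arm: five rats, 5mg/kg gavage, 1mg/mL in DMSO:0.5% methylcellulose 10:90, 5mL/kg, sampled pre-dose and 0.25-24 h. i.v. arm: three rats, 1mg/kg, 0.5mg/mL in DMSO:PEG400:propylene glycol 10:45:45, sampled pre-dose and 0.08-24 h. Plasma by LC/MS.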

The target of data set [2] is T1, Glucocorticoid receptor (Canis lupus familiaris) (UniProt A0A8C0QLS2).
T1 sequence (whole entry): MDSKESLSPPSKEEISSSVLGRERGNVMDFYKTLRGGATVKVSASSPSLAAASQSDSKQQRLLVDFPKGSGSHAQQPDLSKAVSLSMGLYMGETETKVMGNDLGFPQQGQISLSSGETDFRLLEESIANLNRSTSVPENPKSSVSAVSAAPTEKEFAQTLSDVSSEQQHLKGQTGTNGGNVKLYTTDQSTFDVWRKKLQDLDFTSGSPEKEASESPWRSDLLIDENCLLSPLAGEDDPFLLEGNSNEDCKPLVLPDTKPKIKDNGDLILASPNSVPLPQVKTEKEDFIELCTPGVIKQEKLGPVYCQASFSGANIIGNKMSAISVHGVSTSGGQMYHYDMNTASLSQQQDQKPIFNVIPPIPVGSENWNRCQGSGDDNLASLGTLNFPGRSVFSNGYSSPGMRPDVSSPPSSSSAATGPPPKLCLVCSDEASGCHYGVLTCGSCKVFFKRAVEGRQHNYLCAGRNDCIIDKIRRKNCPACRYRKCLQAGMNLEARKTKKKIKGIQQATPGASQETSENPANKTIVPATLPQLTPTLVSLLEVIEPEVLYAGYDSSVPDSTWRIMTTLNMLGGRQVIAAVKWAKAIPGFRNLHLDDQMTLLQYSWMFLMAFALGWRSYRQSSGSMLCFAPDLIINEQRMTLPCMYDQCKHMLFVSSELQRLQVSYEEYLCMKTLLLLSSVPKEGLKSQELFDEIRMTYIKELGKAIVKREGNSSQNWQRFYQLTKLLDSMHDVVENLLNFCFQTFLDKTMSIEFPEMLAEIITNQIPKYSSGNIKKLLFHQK
The data set is described as follows: (§1) Antagonist activity at dog glucocorticoid receptor in primary hepatocytes assessed as dexamethasone-induced tyrosine amino transferase activity preincubated for 30 mins followed by dexamethasone addition measured after 20 hrs. Type of data set: cell-based.

A further data set concerns the target T2, Glucocorticoid receptor (Canis lupus familiaris, UniProt A0A8C0QLS2).
T2 sequence (A0A8C0QLS2 whole entry): T1 sequence (whole entry)
The data set is described as §1. It is filed as cell-based.

The target of the next data set is Cytochrome P450 2C9 (Homo sapiens, UniProt P11712). The data set is described as follows: Inhibition of CYP2C9 (unknown origin). It is filed as ADME.
The target in a further data set is T3, Cytochrome P450 1A2 (Homo sapiens, UniProt P05177).
T3 sequence (P05177 whole entry): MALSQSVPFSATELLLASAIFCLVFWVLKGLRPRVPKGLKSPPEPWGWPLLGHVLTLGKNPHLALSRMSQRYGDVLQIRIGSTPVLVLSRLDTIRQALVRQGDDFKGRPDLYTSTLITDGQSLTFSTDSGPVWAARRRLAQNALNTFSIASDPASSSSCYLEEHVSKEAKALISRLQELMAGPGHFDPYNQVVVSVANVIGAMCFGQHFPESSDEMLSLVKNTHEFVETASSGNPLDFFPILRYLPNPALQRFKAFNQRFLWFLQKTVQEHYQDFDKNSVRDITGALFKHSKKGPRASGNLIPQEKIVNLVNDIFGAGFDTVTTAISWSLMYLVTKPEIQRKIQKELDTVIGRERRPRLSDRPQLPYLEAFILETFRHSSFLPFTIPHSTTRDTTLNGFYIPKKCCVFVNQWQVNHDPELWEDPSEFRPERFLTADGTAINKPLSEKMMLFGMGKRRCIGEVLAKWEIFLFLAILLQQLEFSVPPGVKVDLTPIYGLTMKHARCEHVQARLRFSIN
The data set is described as follows: Induction of CYP1A2 in human hepatocytes. Type of data set: ADME, cell-based.

This is an account of results in ChEMBL document CHEMBL4049426, “Identification of the Clinical Candidate (R)-(1-(4-Fluorophenyl)-6-((1-methyl-1H-pyrazol-4-yl)sulfonyl)-4,4a,5,6,7,8-hexahydro-1H-pyrazolo[3,4-g]isoquinolin-4a-yl)(4-(trifluoromethyl)pyridin-2-yl)methanone (CORT125134): A Selective Glucocorticoid Receptor (GR) Antagonist” (J Med Chem, 2017).

The structures appear in SMILES notation. pIC50, pKi: −log10 of the molar value. Where only a bound is given, the exact number is not on record here.

Sequence of Cytochrome P450 2C9 (P11712 whole entry): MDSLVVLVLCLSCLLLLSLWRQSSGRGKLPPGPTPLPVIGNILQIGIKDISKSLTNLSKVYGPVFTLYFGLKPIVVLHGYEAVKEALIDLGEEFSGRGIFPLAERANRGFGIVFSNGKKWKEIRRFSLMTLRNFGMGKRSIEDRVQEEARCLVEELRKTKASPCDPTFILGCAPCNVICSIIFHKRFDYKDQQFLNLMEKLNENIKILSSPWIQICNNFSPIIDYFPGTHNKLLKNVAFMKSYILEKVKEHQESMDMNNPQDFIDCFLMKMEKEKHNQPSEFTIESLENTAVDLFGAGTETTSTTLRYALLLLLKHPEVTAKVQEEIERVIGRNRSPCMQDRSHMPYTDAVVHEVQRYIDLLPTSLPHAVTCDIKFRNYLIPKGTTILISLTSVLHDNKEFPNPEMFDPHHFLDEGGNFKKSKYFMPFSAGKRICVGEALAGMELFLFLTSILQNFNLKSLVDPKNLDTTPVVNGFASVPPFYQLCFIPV

As to `Cn1cc(S(=O)(=O)N2CCC3=Cc4c(cnn4-c4ccc(F)cc4)C[C@]3(C(=O)c3cc(C(F)(F)F)ccn3)C2)cn1` [RELACORILANT], in data set [1], the AUC (commonly the area under the concentration-time curve, a measure of exposure) at 24 h is 1550 ng·h/mL. Further, in data set [2], the Imax was found to be 31%. On Glucocorticoid receptor, the pKi – broadly, the Ki on a negative log10 scale, so that one unit is a factor of ten – was under 5.00. Moreover, the pIC50 (usually −log10 of the IC50, conventionally taken in molar units) against Cytochrome P450 2C9 is 5.70. On Cytochrome P450 1A2, the Activity entry is “Not Active”.
